Bioassay records (PubChem BioAssay)
Cav32 inh: inhibitors of human Cav3.2 T-type calcium channel | hit rate 4% among 100,000 | AID 449739 | B-score at 10 µM | Cav3.2-expressing cells, Fluo-4 calcium fluorescence FDSS; stronger effect = lower value;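 active = single-dose well whose peak fluorescence ratio is a statistical outlier from its plate by either plate-standardised score or position-corrected B-score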
CYP2C9 activ: increases human cytochrome P450 2C9 activity; hit rate 1.4% among 96,000; AID 1024; recombinant CYP2C9, luciferin-H conversion, luminescence; stronger effect = higher value; factor 1 = untreated enzyme, 0 = blocked; activation factor at 5 µM;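 active = activation factor of 2 or more for CYP2C9 at a 5 µM dose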;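 also: 0 = sulfaphenazole-blocked wells and 1 = vehicle-only wells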
Target sequence (P11712 whole entry, looked up): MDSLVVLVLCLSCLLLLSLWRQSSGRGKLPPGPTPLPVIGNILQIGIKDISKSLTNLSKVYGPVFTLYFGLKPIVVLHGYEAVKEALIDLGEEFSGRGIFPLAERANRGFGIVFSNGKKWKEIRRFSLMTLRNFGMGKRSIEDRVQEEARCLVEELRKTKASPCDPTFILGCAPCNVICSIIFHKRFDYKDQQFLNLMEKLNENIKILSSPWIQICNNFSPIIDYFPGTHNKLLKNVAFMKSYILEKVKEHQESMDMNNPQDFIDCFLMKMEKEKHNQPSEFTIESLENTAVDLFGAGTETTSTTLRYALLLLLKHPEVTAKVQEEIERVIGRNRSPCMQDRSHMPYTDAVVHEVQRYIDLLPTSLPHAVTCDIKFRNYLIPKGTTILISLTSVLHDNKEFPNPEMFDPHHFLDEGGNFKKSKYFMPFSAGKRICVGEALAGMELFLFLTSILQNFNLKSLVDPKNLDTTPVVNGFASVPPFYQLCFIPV
HIV Rev-RRE inh: disrupts HIV-1 Rev binding to RRE RNA | Rev peptide-RRE RNA binding, FRET | inhibition, % at 8 µM | hit rate 0.79% among 97,000 | AID 704;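 active = inhibition above the screen-wide mean plus 3 SD, cut at about 35% in these data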;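 also: 0% = median DMSO wells and 100% = median Neomycin B control wells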
Target sequence (P05866 whole entry, looked up): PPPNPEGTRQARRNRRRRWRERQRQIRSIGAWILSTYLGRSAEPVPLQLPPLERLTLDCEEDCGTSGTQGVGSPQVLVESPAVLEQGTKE
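Test system – labelled RRE RNA duplex and labelled Rev peptide · Reagent – labelled Rev peptide · Doses – one concentration, 8 µM nominal · Incubation – 5 + 15 min at 25 °C · Signal – FRET fluorescence readout · Read-out basis – % inhibition of FRET ratio versus controls · Control set – DMSO wells as 0% and neomycin B wells as 100% inhibition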
CYP2C19 inhib: human CYP2C19 inhibition; P33261; CYP2C19 Supersomes, luciferin-H EGE luminescence, 30 min; inhibition, % at 5 µM; hit rate 21% among 96,000; AID 778;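 active = CYP2C19 inhibition above a set limit at 5 µM in the primary screen, cut at about 50% in these data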;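 also: plate controls were negative control wells for no effect and 2.5 mM tranylcypromine positive control for full effect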
CYP2C9 inhib: human CYP2C9 inhibition; P11712; CYP2C9 Supersomes, luciferin-H conversion, luminescence; inhibition, % at 5 µM; hit rate 20% among 96,000; AID 777;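 active = blocking of liver enzyme CYP2C9 beyond about 50% at 5 µM, limit read from the data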
CYP2C19 act: activators of human cytochrome P450 2C19 | P33261 | recombinant CYP2C19, luciferin-H EGE luminescence; stronger effect = higher value; 0 = fully inhibited enzyme, 1 = untreated enzyme | activation factor at 5 µM | 96,000 tested, under 10 active | AID 1025;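 active = activation factor of at least 2 at 5 µM in the primary screen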;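 also: 0 = wells with 2.5 mM tranylcypromine and 1 = vehicle-only wells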
* = called active by the depositor; nt = no result shown. An excerpt weighted towards active compounds, which were near 27% of everything screened.

SMILES | Cav32 inh | CYP2C9 activ | HIV Rev-RRE inh | CYP2C19 inhib | CYP2C9 inhib | CYP2C19 act
COC(=O)C1=C(C)N(CCc2ccc(OC)cc2)C(=O)C1 | -0.44 | 0.9 | 4 | 78* | 14 | 0.2
CCOC(=O)c1c(-c2ccc(C)o2)csc1NC(=S)NC(=O)c1ccccc1Br | -0.52 | 0.3 | 6 | 25 | 71* | 0.8
Cc1cccc(C)c1NC(=O)CSc1nnc(CCCCCNC(=O)OC(C)(C)C)o1 | -0.7 | 0.3 | -5 | 50* | 73* | 0.5
Cc1c(NC(=O)c2n[nH]c(=O)c3ccccc23)c(=O)n(-c2ccccc2)n1C | -0.18 | 1.3 | 5 | -20 | -27 | 1.2
Cn1c(=O)[nH]c(=O)c2c1nc(N1CCOCC1)n2CCCSc1ncccn1 | 0.54 | 0.9 | 5 | -9 | 7 | 1.1
CN(C)S(=O)(=O)c1cccc(-c2nnc(-c3ccccc3)o2)c1 | -0.057 | 0.1 | -1 | 48 | 92* | 0.5
CC(=O)C1=C(O)C(=O)N(CCc2c[nH]c3ccccc23)C1c1ccco1 (stereo not given) | 0.43 | 0.8 | 8 | -12 | 21 | 1.1
COC(=O)c1ccc(OCCN2C3=NCCN3c3ccccc32)cc1 | 0.19 | 1 | 2 | 18 | -3 | 0.8
Cc1ccc(-c2n[nH]c(=S)n2C)cc1 | -0.41 | 0.6 | 10 | 17 | 43 | 0.8
O=C(Nc1ccc2c(c1)CCC2)c1cccc(S(=O)(=O)N2CCN(c3ccccc3)CC2)c1 | -5.7* | 0.3 | 6 | 51* | 68* | 0.5
CCCOC(=S)Nc1ccccc1 | -0.44 | 0.8 | 2 | 62* | 20 | 0.4
CN1CCN(c2cc(=O)n(Cc3ccc(F)cc3)c(=O)[nH]2)CC1 | 1.6 | 1.1 | 5 | -1 | -7 | 1
Cc1ccc(C)c(SCc2noc(C(=O)NC(C)C)c2C(=O)O)c1 | -0.036 | 0.3 | -6 | 8 | 72* | 0.9
CCO[C@@H]1OC(C(=O)NCc2ccccc2)=C[C@H](c2ccc(C(F)(F)F)cc2)[C@H]1CCCO | -2.8 | nt | nt | nt | nt | nt
COc1ccc(-n2c(SCc3nnc(-c4ccccc4)o3)nnc2-c2ccccc2)cc1 | -2.5 | 0.5 | 8 | 54* | 47 | 0.5
O=C(CN1CCN(S(=O)(=O)c2ccc(Cl)cc2)CC1)Nc1ccc(F)cc1F | nt | 0.8 | 10 | 27 | 24 | 0.7
C=C(C)c1cccc(C(C)(C)NC(=O)Nc2ccc3[nH]c(=O)[nH]c3c2)c1 | -1.2 | 0.9 | 8 | 4 | 9 | 1
Cc1onc(C(=O)/C=C/N(C)C)c1C(=O)Nc1nccs1 | 0.51 | 0.9 | -2 | 9 | 13 | 0.9
COc1ccc2oc(C)c(C(=O)Cn3ccnc3)c2c1 | 0.73 | 0.3 | 0 | 90* | 73* | 0.1
CCOC(=O)CN(C#N)c1nc(C)cc(C)n1 | 0.33 | 1.3 | 7 | -4 | -27 | 1
COc1cc(C2Nn3c(nnc3-c3ccccc3OC)S2)ccc1O (stereo not given) | 1.4 | nt | 0 | nt | nt | nt
COc1ccc(O[C@H]2C=C[C@@H](c3ccccc3)O[C@@H]2COC(=O)CC/C(C)=N/O[C@@H](C)c2cn([C@H](CO)Cc3ccccc3)nn2)cc1 | -3.7 | nt | nt | nt | nt | nt
Cc1ccc2nc(-c3cccc(NC(=O)c4ccco4)c3)[nH]c2c1 | -2.3 | 0.1 | 1 | 91* | 91* | 0.1
COc1ccc(NC(=O)C(C/C=C(/C)Cl)C(C)=O)cc1 (stereo not given) | -0.3 | nt | 2 | nt | nt | nt
CCOc1ccc(C(=O)NC(=S)Nc2ccc(N3CCC(C)CC3)cc2)cc1[N+](=O)[O-] | -0.41 | nt | 0 | nt | nt | nt
SMILES | Cav32 inh | CYP2C9 activ | HIV Rev-RRE inh | CYP2C19 inhib | CYP2C9 inhib | CYP2C19 act
Cc1c(C)n(CC(O)CN2CCCCC2)c2ccccc12 (stereo not given) | 1.2 | 1.1 | 0 | 8 | -14 | 0.9
CCOC(=O)c1ccccc1NC(=O)CN(c1ccccc1OCC)S(C)(=O)=O | -0.33 | 0.9 | 15 | 9 | 13 | 0.9
Cn1c(COc2ccccc2)nnc1SCCC(=O)Nc1ccccc1 | 0.37 | 0.1 | 1 | 74* | 88* | 0.3
CCOC(=O)Nc1ccc(NS(=O)(=O)c2ccc(C)cc2)cc1 | -0.59 | 0 | 7 | 99* | 96* | 0
COCCNS(=O)(=O)c1ccc(F)c(OC)c1 | 0.44 | 1.1 | 10 | 10 | -10 | 0.9
Cc1occc1C(=O)NCCCc1ccccc1 | -0.98 | 0.7 | 4 | 40 | 26 | 0.6
Cn1c(CNC2CCCCC2)c(C#N)c2ccccc21 | -0.12 | 0.7 | 1 | 55* | 30 | 0.4
CCc1ccc2oc(-c3cc(N)ccc3O)nc2c1 | 1.3 | 0.7 | -7 | 44 | 32 | 0.6
COC(=O)CSc1nnc([C@H](Cc2ccccc2)NC(=O)OC(C)(C)C)o1 | 0.68 | 1 | 4 | 12 | 2 | 0.9
Cc1ccc(-c2nnc(N3CCN(C(=O)COc4ccccc4)CC3)c3ccccc23)cc1 | -7.4* | 0.1 | 4 | 79* | 87* | 0.2
COC(=O)c1ccc(Cn2nnc3c(sc4nc(N5CCOCC5)c5c(c43)CCCC5)c2=O)o1 | nt | nt | 9 | nt | nt | nt
N#CC1=C(N)SC(N)=C(C#N)C1C1C=CCCC1 (stereo not given) | 0.66 | nt | 1 | nt | nt | nt
COc1ccc2c(=O)c(-c3cnn(-c4ccccc4)c3)c(C)oc2c1 | -1.9 | 0.7 | 6 | 24 | 29 | 0.8
Cc1cc2ccccc2n2c(SCC(=O)NCc3cccs3)nnc12 | -0.095 | 1.5 | 1 | 64* | -52 | 0.4
Oc1ccc(N=Nc2n[nH]c(-c3ccc(Cl)cc3)n2)cc1 | 1.4 | 2* | 11 | 20 | -104 | 0.8
O=C(NCc1cccc(Br)c1)C1CC(c2ccccc2C(F)(F)F)=NO1 (stereo not given) | -0.9 | nt | nt | nt | nt | nt
COCCCNC(=O)c1ccc(Cn2c(=O)c3ccccc3n(Cc3cc(C)ccc3C)c2=O)cc1 | -1.4 | 0.2 | 10 | 75* | 82* | 0.3
O=C(CSCc1ccccc1)Nc1ccc(Cl)cn1 | -2.4 | 0.3 | 4 | 64* | 70* | 0.4
COc1cc(Cl)c(S(=O)(=O)NCCCN2CCOCC2)cc1Cl | 1.5 | 1.9 | 3 | 46 | -90 | 0.5
CCOc1cc(CN2CCN(C(=O)c3ccco3)CC2)ccc1OC | 0.76 | 1.1 | nt | 3 | -14 | 1
CCC(C)NC(=O)C1CCN(S(=O)(=O)c2cccc3cccnc23)CC1 (stereo not given) | -0.014 | 3.2* | 5 | 29 | -217 | 0.7
Cc1ccc(C(=O)C(NC(=O)c2ccco2)Nc2sc3c(c2C(N)=O)CCCC3)cc1 (stereo not given) | -1.3 | nt | -4 | nt | nt | nt
